# Active and inactive are the calls of the source. The calls are words filed in the database; no cut-off is given here.
# Assays:
# [1] = Inhibition of Mycobacterium tuberculosis FabG4 assessed as reduction in NADH to NAD+ conversion using acetoacetyl-CoA substrate by UV-visible spectrophotometry
# Method in brief: (§1)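 50 mM HEPES pH 7.4 at 25 °C with 1 µM FabG4, 0.2 mM β-NADH, 0.5 mM acetoacetyl-CoA and 5% methanol. Started with substrate; A340 decrease read every 2 min. IC50 taken graphically from dose-response plots. Mode found by varying NADH at three inhibitor levels, using Lineweaver-Burk plots.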
# [2] = Inhibition of Mycobacterium tuberculosis HtdX using crotonoyl-CoA substrate by UV-visible spectrophotometry
# Method in brief: (§2)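 50 mM HEPES pH 7.5 with 100 mM NaCl at 25 °C, containing 100 nM HtdX, 10 µM crotonoyl-CoA and 5% methanol. Started with substrate; A263 decrease read every 2 min. IC50 taken graphically from dose-response plots. Mode found by varying crotonoyl-CoA at three inhibitor levels, using Lineweaver-Burk plots.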
# [3] = test system: Mycolicibacterium smegmatis; assay: Antimycobacterial activity against Mycobacterium smegmatis str. MC2 155 assessed as inhibition of microbial growth incubated for 24 hrs by REMA method; type: functional; conditions: str. MC2 155, 24 h
# Method in brief: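 M. smegmatis mc2155 grown in 7H9 broth with 0.2% glycerol and 0.05% Tween 80 at 37 °C, 120 rpm, to mid-log (OD595 ~0.5). Diluted to OD595 0.0005 and exposed to drug for 24 h at 37 °C. Then 0.02% resazurin added for 40 min. MIC is the lowest concentration preventing the blue-to-pink change. Two repeats, averaged.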
# [4] = test system: Mycobacterium tuberculosis; assay: Competitive inhibition of Mycobacterium tuberculosis FabG4 assessed as reduction in NADH to NAD+ conversion using acetoacetyl-CoA substrate and varying NADH levels by UV-visible spectrophotometry; method in brief: as §1
# [5] = test system: Mycobacterium tuberculosis; assay: Binding affinity to Mycobacterium tuberculosis FabG4 assessed as first binding constant at 25 degC by isothermal titration calorimetry
# Method in brief: (§3)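 FabG4 at 4.5 µM in 50 mM HEPES pH 7.4 in the cell, titrated at 25 °C with 500 µM ligand in 5% methanol-buffer (0.4 µL then 19 × 2 µL, 120 s spacing). Buffer-ligand reference titration subtracted. Two sequential binding events, per monomer of the homodimer.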
# [6] = test system: Mycobacterium tuberculosis; assay: Binding affinity to Mycobacterium tuberculosis FabG4 assessed as second binding constant at 25 degC by isothermal titration calorimetry; method in brief: as §3
# [7] = test system: Mycobacterium tuberculosis; assay: Induction of changes in secondary structure of Mycobacterium tuberculosis FabG4 assessed as helix level at 50 uM by CD spectroscopy (reference value: 25.9%)
# [8] = test system: Mycobacterium tuberculosis; assay: Induction of changes in secondary structure of Mycobacterium tuberculosis FabG4 assessed as beta-sheet level at 50 uM by CD spectroscopy (reference value: 6%)
# [9] = test system: Mycobacterium tuberculosis; assay: Induction of changes in secondary structure of Mycobacterium tuberculosis FabG4 assessed as turns level at 50 uM by CD spectroscopy (reference value: 34.6%)
# [10] = test system: Mycobacterium tuberculosis; assay: Induction of changes in secondary structure of Mycobacterium tuberculosis FabG4 assessed as unordered level at 50 uM by CD spectroscopy (reference value: 33.5%)
# [11] = Drug metabolism in culture media assessed as isoniazid release in presence of Mycobacterium smegmatis str. MC2 155 incubated for 24 hrs by HPLC method; type: physicochemical
# Method in brief: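 Compound incubated in culture medium with M. smegmatis for 24 h. Culture then lyophilised, redissolved and run on HPLC (100% methanol eluent, 1.2 mL/min), checking for an isoniazid peak.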
# [12] = test system: Mycolicibacterium smegmatis; assay: Inhibition of biofilm formation of Mycobacterium smegmatis str. MC2 155 at 20 ug/ml incubated at 37 degC without shaking for 4 weeks; type: functional; conditions: str. MC2 155, 672 h
# Method in brief: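 M. smegmatis mc2155 planktonic culture inoculated at 1% into Sauton's minimal medium without Tween-80. Inhibitor at 5, 10, 20, 50 and 100 µg/mL, with a no-inhibitor control. Plates sealed and held static at 37 °C for 4 weeks; biofilm formation assessed visually.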
# [13] = test system: Mycobacterium tuberculosis; assay: Competitive inhibition of Mycobacterium tuberculosis HtdX using varying crotonoyl-CoA substrate by UV-visible spectrophotometry; method in brief: as §2
# [14] = test system: Mycobacterium tuberculosis; assay: Binding affinity to Mycobacterium tuberculosis HtdX assessed as binding constant at 25 degC by isothermal titration calorimetry
# Method in brief: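 HtdX at 10 µM in 50 mM HEPES pH 7.5 with 100 mM NaCl in the cell, titrated at 25 °C with 500 µM ligand in 5% methanol-buffer (0.4 µL then 19 × 2 µL). Buffer-ligand reference subtracted. Isotherm fitted to a one-site model.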
# [15] = test system: Mycobacterium tuberculosis; assay: Induction of changes in secondary structure of Mycobacterium tuberculosis HtdX assessed as helix level at 50 uM by CD spectroscopy (reference value: 12.2%)
# [16] = test system: Mycobacterium tuberculosis; assay: Induction of changes in secondary structure of Mycobacterium tuberculosis HtdX assessed as beta-sheet level at 50 uM by CD spectroscopy (reference value: 40.1%)
# [17] = test system: Mycobacterium tuberculosis; assay: Induction of changes in secondary structure of Mycobacterium tuberculosis HtdX assessed as turns level at 50 uM by CD spectroscopy (reference value: 12.6%)
# [18] = test system: Mycobacterium tuberculosis; assay: Induction of changes in secondary structure of Mycobacterium tuberculosis HtdX assessed as unordered level at 50 uM by CD spectroscopy (reference value: 35.2%)
Structure (SMILES),IC50 ([1]; read-out: IC50) [µM],IC50 [2],IC50 ([2]; read-out: IC50) [µM],MIC [3] [µg/mL],further results
O=C1[C@@H](CO)[C@H](c2ccncc2)N1c1ccccc1 (relative stereo),666,Not Active,,,
O=C(NNC(=O)[C@@H]1C(=O)N(c2ccccc2)[C@H]1c1ccco1)c1ccncc1 (relative stereo),27.6,,17.6,15,
O=C(NNC(=O)[C@@H]1C(=O)N(c2ccccc2)[C@H]1c1ccncc1)c1ccncc1 (relative stereo),15.2,,22.3,15,inhibition [4]: Active; K [5]: 2.98 ×10⁵ /M; K [6]: 1.15 ×10³ /M; Activity [7]: 30%; Activity [8]: 5.7%; Activity [9]: 29.8%; Activity [10]: 34.4%; Drug metabolism [11]: metabolite_notdetected; inhibition at 20 µg/mL [12]: 100%
NNC(=O)c1ccncc1 [ISONIAZID],,,,10,
O=C(O)[C@@H]1C(=O)N(c2ccccc2)[C@H]1c1cccs1 (relative stereo),,Not Active,,,IC50 [1]: Not Active
O=C(NNC(=O)[C@@H]1C(=O)N(c2ccccc2)[C@H]1c1ccncc1)c1ccccc1 (relative stereo),39.9,Not Active,,,
O=C(NNC(=O)[C@@H]1C(=O)N(c2ccccc2)[C@H]1c1cccs1)c1ccncc1 (relative stereo),26.1,,10.3,20,inhibition [13]: Active; K [14]: 4.21 ×10⁵ /M; Activity [15]: 11.1%; Activity [16]: 50.6%; Activity [17]: 2.6%; Activity [18]: 35.7%
O=C(O)[C@@H]1C(=O)N(c2ccccc2)[C@H]1c1ccncc1 (relative stereo),64.3,Not Active,,,
O=C(O)[C@@H]1C(=O)N(c2ccccc2)[C@H]1c1ccco1 (relative stereo),,Not Active,,,IC50 [1]: Not Active

# Reference: ChEMBL document CHEMBL3588761, “Design, synthesis and characterization of dual inhibitors against new targets FabG4 and HtdX of Mycobacterium tuberculosis” (Eur J Med Chem, 2015)
